According to ChEMBL document CHEMBL5653630, “Activation of the p53-MDM4 regulatory axis defines the anti-tumour response to PRMT5 inhibition through its role in regulating cellular splicing” (Sci Rep, 2018):
Values belong to the compound of their own block, whether it stands above or below them. Activity calls are given as the source filed them. No cut-off for these calls is given here.

What was measured:
Z-138 [1] = assay: Induction of cell cycle arrest in human Z138 cells assessed as increase in 2n cell population measured upto 5000 nM measured for 3 days by propidium iodide staining based flow cytometric analysis; format: functional; conditions: time 3.0 day
JVM-2 = assay: Induction of cell cycle arrest in human JVM-2 cells assessed as increase in 2n cell population measured upto 5000 nM measured for 3 days by propidium iodide staining based flow cytometric analysis; format: functional; conditions: time 3.0 day
Z-138 [2] = assay: Antitumor activity against human Z138 cells xenografted in mouse at 25 to 50 mg/kg, po BID measured at 14 to 21 days; format: functional, organism-based; conditions: dose lower […], dose upper 50.0 mg/kg, time 14-21 day
MCF7 = assay: Induction of cell cycle arrest in human MCF7 cells assessed as increase in sub-2N cell population measured upto 5000 nM measured for 7 to 10 days by propidium iodide staining based flow cytometric analysis; format: functional; conditions: time 7-10 day
Z-138 [3] = assay: Antitumor activity against human Z138 cells xenografted in po dosed mouse measured for 21 days; format: functional, organism-based; conditions: dose lower […], dose upper 200.0 mg/kg, time 21.0 day
Z-138 [4] = assay: Induction of cell cycle arrest in human Z138 cells assessed as accumulation of cells at G1 phase cells measured upto 1000 nM by propidium iodide staining based flow cytometric analysis; format: functional; conditions: time 1-10 day, TDE = time-dependent effect
Z-138 [5] = assay: In vivo inhibition of PRMT5 in human Z138 cells xenografted in mouse assessed as increase in SESN1 expression at 100 mg/kg, po BID measured for 7 days; format: functional, organism-based; conditions: time 7.0 day
Z-138 [6] = assay: Antitumor activity against human Z138 cells xenografted in mouse assessed as reduction in tumor volume at 200 mg/kg, po qd pretreated for 21 days followed by treatment holiday for 10 days and further compound treatment for 2 weeks starting from day 32 followed by 1 week treatment holiday; format: functional, organism-based; conditions: time 52.0 day
[7] = biological target: Protein arginine N-methyltransferase 5 (Homo sapiens) (UniProt O14744); assay: Inhibition of PRMT5 in human Z138 cells expressing full length MDM4 at 1 to 100000 nM incubated for 3 to 6 days; format: cell-based; conditions: dose 1-100000 nM, time 3-6 day
SK-N-AS = assay: Antiproliferative activity against human SK-N-AS cells assessed as cell growth inhibition incubated for 10 days; format: functional; conditions: 240 h, time 10 day
CHP-212 = assay: Antiproliferative activity against human CHP-212 cells assessed as cell growth inhibition incubated for 10 days; format: functional; conditions: CHP-212, 240 h, time 10 day
Procedure, shortened: (§1)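 Cells kept in RPMI-1640 with 10% FBS, 2 mM L-alanyl-L-glutamine and 1 mM Na pyruvate (or a special medium) at 37°C, 5% CO2. Compound added 24 h after seeding, 10 concentrations in 3.16-fold dilution, 0.1% DMSO final. Medium replaced and cells re-dosed at 168 h; 240 h incubation. Nuclei fixed, dye-stained and imaged. gIC50 = growth midway between untreated and time-zero cell counts, from a 4-parameter fit.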

NCI-H441 = assay: Antiproliferative activity against human NCI-H441 cells assessed as cell growth inhibition incubated for 10 days; format: functional; conditions: NCI-H441, 240 h, time 10 day
HT-3 = assay: Antiproliferative activity against human HT-3 cells assessed as cell growth inhibition incubated for 10 days; format: functional; conditions: HT-3, 240 h, time 10 day
Procedure, shortened: (§2)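 Outsourced panel run in 384-well plates. Cells were grown in RPMI-1640/10% FBS or a special medium at 37°C, 5% CO2. Compound was added 24 h after seeding as a 10-point, 3.16-fold series in 0.1% DMSO. Medium was refreshed and cells re-dosed at 168 h, with a time-zero plate kept. At 240 h cells were fixed, nuclei stained and imaged. gIC50 is growth midway between untreated and time zero, from a 4-parameter fit.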

SK-MEL3 = assay: Antiproliferative activity against human SK-MEL3 cells assessed as cell growth inhibition incubated for 10 days; format: functional; conditions: SK-MEL3, 240 h, time 10 day
Z-138 [8] = assay: Induction of cell cycle arrest in human Z138 cells expressing full length MDM4 assessed as accumulation of cells at G1 phase at 500 nM incubated for 4 days; format: functional, cell-based; conditions: time 4.0 day
A498 = assay: Antiproliferative activity against human A498 cells assessed as cell growth inhibition incubated for 10 days; format: functional; conditions: A498, 240 h, time 10 day; procedure, shortened: as §1
WiDr = assay: Antiproliferative activity against human WiDr cells assessed as cell growth inhibition incubated for 10 days; format: functional; conditions: 240 h, time 10 day
SW480 = assay: Antiproliferative activity against human SW480 cells assessed as cell growth inhibition incubated for 10 days; format: functional; conditions: SW480, 240 h, time 10 day
HeLa = assay: Antiproliferative activity against human HeLa cells assessed as cell growth inhibition incubated for 10 days; format: functional; conditions: 240 h, time 10 day; procedure, shortened: as §2
[9] = biological target: Protein arginine N-methyltransferase 5 (Homo sapiens) (UniProt O14744); assay: Inhibition of PRMT5 in human Z138 cells assessed as full length MDM4 splicing at 200 to 1000 nM incubated for 3 days by RT-PCR analysis; format: cell-based; conditions: dose 200-1000 nM, time 3.0 day
SNU-423 = assay: Antiproliferative activity against human SNU-423 cells assessed as cell growth inhibition incubated for 10 days; format: functional; conditions: SNU-423, 240 h, time 10 day
SK-N-FI = assay: Antiproliferative activity against human SK-N-FI cells assessed as cell growth inhibition incubated for 10 days; format: functional; conditions: 240 h, time 10 day
[10] = biological target: Protein arginine N-methyltransferase 5 (Homo sapiens) (UniProt O14744); assay: Inhibition of PRMT5 in human Z138 cells assessed as short MDM4 splicing at 200 to 1000 nM incubated for 3 days by RT-PCR analysis; format: cell-based; conditions: dose 200-1000 nM, time 3.0 day
[11] = biological target: Protein arginine N-methyltransferase 5 (Homo sapiens) (UniProt O14744); assay: Inhibition of PRMT5 in p53 knockout human Z138 cells at 1 to 100000 nM incubated for 3 to 6 days; format: cell-based; conditions: dose 1-100000 nM, time 3-6 day
NCI-H661 = assay: Antiproliferative activity against human NCI-H661 cells assessed as cell growth inhibition incubated for 10 days; format: functional; conditions: NCI-H661, 240 h, time 10 day
J-RT3-T3-5 = assay: Antiproliferative activity against human J-RT3-T3-5 cells assessed as cell growth inhibition incubated for 10 days; format: functional; conditions: J-RT3-T3-5, 240 h, time 10 day
Procedure, shortened: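 Eurofins-panel 10-day assay in 384-well plates. Cells grown in RPMI-1640 with 10% FBS, 2 mM L-alanyl-L-glutamine and 1mM Na pyruvate, or a special medium, at 37°C in 5% CO₂. Compound added 24 h after seeding, 10-point 3.16-fold series in 0.1% DMSO. Medium replaced and compound re-dosed at 168 h. Nuclei fixed and stained after 240 h, then imaged to give a relative cell count. gIC50 is the concentration giving growth midway between untreated and time-zero counts, from a 4-parameter fit.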

A-431 = assay: Antiproliferative activity against human A-431 cells assessed as cell growth inhibition incubated for 10 days; format: functional; conditions: A-431, 240 h, time 10 day; procedure, shortened: as §1
FaDu = assay: Antiproliferative activity against human FaDu cells assessed as cell growth inhibition incubated for 10 days; format: functional; conditions: 240 h, time 10 day; procedure, shortened: as §2
[12] = Antiproliferative activity against human BM-1604 cells assessed as cell growth inhibition incubated for 10 days; format: functional; conditions: BM-1604, 240 h, time 10 day; procedure, shortened: as §1
U2OS = assay: Antiproliferative activity against human U2OS cells assessed as cell growth inhibition incubated for 10 days; format: functional; conditions: 240 h, time 10 day
HCT-116 = assay: Antiproliferative activity against human HCT-116 cells assessed as cell growth inhibition incubated for 10 days; format: functional; conditions: HCT-116, 240 h, time 10 day; procedure, shortened: as §2

Chain of Protein arginine N-methyltransferase 5 (Homo sapiens) (O14744 whole entry): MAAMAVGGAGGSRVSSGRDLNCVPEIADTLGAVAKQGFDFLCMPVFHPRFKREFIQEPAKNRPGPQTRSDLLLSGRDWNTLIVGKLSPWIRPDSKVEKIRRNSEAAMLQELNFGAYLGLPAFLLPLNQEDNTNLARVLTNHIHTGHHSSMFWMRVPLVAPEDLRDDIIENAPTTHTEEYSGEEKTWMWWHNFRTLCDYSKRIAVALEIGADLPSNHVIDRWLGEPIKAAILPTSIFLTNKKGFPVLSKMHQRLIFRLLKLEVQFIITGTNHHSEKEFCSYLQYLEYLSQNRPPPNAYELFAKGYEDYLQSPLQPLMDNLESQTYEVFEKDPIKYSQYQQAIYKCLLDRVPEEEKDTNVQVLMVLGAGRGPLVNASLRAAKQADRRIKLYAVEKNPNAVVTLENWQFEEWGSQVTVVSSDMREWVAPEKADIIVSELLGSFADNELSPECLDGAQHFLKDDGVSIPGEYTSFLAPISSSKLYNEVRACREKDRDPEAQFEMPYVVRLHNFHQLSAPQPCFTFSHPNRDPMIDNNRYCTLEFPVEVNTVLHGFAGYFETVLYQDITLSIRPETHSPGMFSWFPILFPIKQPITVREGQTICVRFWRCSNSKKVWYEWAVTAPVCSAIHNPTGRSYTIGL

Compound: CC(=O)N1CCC(Nc2cc(C(=O)NC[C@H](O)CN3CCc4ccccc4C3)ncn2)CC1 [PEMRAMETOSTAT]
Activity (Z-138 [1]): Active
Activity (JVM-2): Active
Activity (Z-138 [2]): inactive
Activity (MCF7): Active
Activity (Z-138 [3]): Dose-Dependent Effect
Activity (Z-138 [4]): Tde
inhibition (Z-138 [5]): Active
Activity (Z-138 [6]): Active

inhibition [7]: inactive
GI50 (SK-N-AS): 31.9 nM
GI50 (NCI-H441): 556 nM
GI50 (SK-MEL3): 181 nM
GI50 (SW480): 413 nM
GI50 (HeLa): 230 nM
inhibition [9]: Active
GI50 (SNU-423): 66 nM
GI50 (SK-N-FI): 308 nM
inhibition [10]: Active
inhibition [11]: Active
GI50 (NCI-H661): 152 nM
GI50 (A-431): 549 nM
GI50 (U2OS): 485 nM
GI50 (HCT-116): 166 nM
Compound: O=C(NC[C@H](O)CN1CCc2ccccc2C1)c1ccnc(NC2CCC2)c1
GI50 (CHP-212): 24 nM
GI50 (HT-3): 10000 nM
Activity (Z-138 [8]): Active
GI50 (A498): 50.7 nM
GI50 (WiDr): 505 nM
GI50 (J-RT3-T3-5): 43.2 nM
GI50 (FaDu): 15.4 nM
GI50 [12]: 142 nM
